Legend:
Cytochrome P450 2C9 = Cytochrome P450 2C9 (Homo sapiens, UniProt P11712); test: Inhibition of CYP2C9; assay type: ADME
Cytochrome P450 2C19 = Cytochrome P450 2C19 (Homo sapiens, UniProt P33261); test: Inhibition of CYP2C19; assay type: ADME
Cytochrome P450 2D6 = Cytochrome P450 2D6 (Homo sapiens, UniProt P10635); test: Inhibition of CYP2D6; assay type: ADME
Cytochrome P450 3A4 = Cytochrome P450 3A4 (Homo sapiens, UniProt P08684); test: Inhibition of CYP3A4; assay type: ADME
[1] = target: Voltage-gated inwardly rectifying potassium channel KCNH2 (Homo sapiens, UniProt Q12809); test: Inhibition of human ERG
Voltage-gated inwardly rectifying potassium channel KCNH2, sequence (Q12809 whole entry): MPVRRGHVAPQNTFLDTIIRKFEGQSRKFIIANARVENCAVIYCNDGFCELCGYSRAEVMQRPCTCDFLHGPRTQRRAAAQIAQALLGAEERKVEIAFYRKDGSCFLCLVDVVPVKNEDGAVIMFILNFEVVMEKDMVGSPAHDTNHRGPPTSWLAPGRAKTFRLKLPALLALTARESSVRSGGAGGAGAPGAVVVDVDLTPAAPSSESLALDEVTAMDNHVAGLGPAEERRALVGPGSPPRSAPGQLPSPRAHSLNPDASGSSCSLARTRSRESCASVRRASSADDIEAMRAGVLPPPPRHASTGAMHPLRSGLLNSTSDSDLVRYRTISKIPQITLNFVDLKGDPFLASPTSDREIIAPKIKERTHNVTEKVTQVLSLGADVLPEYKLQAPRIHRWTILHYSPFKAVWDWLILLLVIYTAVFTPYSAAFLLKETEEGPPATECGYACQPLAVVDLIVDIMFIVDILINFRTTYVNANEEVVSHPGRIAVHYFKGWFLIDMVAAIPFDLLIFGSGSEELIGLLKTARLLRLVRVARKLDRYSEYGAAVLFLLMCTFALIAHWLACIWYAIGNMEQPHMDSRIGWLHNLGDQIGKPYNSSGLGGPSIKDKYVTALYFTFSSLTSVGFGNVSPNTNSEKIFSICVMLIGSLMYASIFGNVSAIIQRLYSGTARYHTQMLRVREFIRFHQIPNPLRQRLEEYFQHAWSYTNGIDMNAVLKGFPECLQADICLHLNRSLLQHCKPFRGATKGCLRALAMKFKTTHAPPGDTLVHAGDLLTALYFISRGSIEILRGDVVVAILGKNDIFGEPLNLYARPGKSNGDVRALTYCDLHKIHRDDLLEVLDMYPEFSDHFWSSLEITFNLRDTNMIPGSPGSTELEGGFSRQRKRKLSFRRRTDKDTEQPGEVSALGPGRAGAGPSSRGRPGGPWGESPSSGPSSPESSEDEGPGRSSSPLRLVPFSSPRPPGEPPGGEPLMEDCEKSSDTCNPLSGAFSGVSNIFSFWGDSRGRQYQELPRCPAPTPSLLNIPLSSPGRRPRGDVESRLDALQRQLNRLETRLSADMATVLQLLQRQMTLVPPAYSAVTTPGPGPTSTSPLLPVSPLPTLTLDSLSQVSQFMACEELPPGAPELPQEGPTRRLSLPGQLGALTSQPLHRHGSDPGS

Salmonella typhimurium = test: Genotoxicity in Salmonella Typhimurium by Ames test in presence of S9 fraction; assay type: toxicity, organism-based; details: salmonella enterica subsp. enterica serovar typhimurium
Adenosine receptor A2b [2] = target: T1, Adenosine receptor A2b (Homo sapiens, UniProt P29275); test: Inhibition of human adenosine A2B receptor expressed in CHO cells assessed as decrease in cellular cAMP level after 20 to 25 mins; assay type: functional, cell-based
T1 sequence (P29275 whole entry): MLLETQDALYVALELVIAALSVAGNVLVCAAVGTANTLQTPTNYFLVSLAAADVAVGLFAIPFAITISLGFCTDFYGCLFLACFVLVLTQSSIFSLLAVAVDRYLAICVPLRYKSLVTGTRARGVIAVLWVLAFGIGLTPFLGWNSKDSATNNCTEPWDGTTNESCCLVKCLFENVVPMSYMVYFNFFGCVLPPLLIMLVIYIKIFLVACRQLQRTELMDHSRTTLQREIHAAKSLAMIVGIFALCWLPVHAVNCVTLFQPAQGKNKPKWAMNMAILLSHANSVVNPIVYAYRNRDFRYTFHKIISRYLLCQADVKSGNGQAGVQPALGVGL

Adenosine receptor A1 = target: T2, Adenosine receptor A1 (Homo sapiens, UniProt P30542); test: Displacement of [3H]-DPCPX from human adenosine A1 receptor after 1 hr
T2 sequence (P30542 whole entry): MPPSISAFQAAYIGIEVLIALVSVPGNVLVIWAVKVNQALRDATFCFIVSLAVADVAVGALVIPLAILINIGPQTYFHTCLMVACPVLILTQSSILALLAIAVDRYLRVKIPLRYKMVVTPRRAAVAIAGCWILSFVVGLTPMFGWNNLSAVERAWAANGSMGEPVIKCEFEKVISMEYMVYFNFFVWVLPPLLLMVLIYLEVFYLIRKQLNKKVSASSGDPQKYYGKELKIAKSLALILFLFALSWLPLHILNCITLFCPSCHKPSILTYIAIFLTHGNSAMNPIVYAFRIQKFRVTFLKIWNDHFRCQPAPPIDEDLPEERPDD
Method in brief: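 Human A1 receptor membranes, diluted in HEPES 50 mM, NaCl 100 mM, MgCl2 1 mM, were incubated with [3H]-DPCPX (4.8 nM final) and test compound for 1 h at room temperature with orbital shaking. Reactions were filtered on polyethyleneimine-treated filter plates, air dried and counted by scintillation. Values given as Ki.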

Adenosine receptor A2a = Adenosine receptor A2a (Homo sapiens, UniProt P29274); test: Displacement of [3H]ZM241385 from human adenosine A2A receptor after 1 hr
Adenosine receptor A2a, sequence (P29274 whole entry): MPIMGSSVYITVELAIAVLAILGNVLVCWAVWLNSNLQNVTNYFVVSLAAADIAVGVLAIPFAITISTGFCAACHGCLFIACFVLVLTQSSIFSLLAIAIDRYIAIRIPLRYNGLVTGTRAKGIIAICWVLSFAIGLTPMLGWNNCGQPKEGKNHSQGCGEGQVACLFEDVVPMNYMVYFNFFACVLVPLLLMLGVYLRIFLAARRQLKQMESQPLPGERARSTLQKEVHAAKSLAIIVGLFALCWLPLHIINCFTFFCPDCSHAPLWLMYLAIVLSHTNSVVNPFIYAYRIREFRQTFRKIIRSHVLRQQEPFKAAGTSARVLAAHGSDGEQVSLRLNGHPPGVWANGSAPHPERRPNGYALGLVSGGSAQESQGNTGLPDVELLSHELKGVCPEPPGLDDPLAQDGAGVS

Adenosine receptor A2b [3] = target: T1, Adenosine receptor A2b; test: Displacement of [3H]ZM241385 from human adenosine A2B receptor expressed in CHO cells after 1 hr; assay type: cell-based
Method in brief: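 Whole CHO cells expressing human A2B were harvested mechanically at 80% confluence, frozen in aliquots and resuspended in assay buffer on the day of assay. Cells were incubated with [3H]-ZM241385 (30 nM final) and test compound for 1 h at room temperature with orbital shaking. Reactions were filtered on polyethyleneimine-treated plates and counted by scintillation. Values given as Ki.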

Cytochrome P450 2D6, sequence (P10635 whole entry): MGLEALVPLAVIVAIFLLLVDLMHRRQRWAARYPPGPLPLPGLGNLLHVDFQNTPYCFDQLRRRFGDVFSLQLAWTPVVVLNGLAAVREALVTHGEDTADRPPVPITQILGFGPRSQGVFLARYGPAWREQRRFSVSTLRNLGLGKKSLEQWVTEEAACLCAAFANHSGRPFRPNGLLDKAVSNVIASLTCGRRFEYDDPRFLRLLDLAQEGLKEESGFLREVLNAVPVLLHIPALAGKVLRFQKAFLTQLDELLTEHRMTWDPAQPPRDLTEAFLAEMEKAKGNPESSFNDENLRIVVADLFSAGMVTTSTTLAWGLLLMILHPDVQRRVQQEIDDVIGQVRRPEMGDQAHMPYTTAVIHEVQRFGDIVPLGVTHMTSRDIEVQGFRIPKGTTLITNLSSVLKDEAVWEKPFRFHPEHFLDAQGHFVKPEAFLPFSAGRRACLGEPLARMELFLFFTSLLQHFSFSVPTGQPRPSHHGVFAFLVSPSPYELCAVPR
Cytochrome P450 2C19, sequence (P33261 whole entry): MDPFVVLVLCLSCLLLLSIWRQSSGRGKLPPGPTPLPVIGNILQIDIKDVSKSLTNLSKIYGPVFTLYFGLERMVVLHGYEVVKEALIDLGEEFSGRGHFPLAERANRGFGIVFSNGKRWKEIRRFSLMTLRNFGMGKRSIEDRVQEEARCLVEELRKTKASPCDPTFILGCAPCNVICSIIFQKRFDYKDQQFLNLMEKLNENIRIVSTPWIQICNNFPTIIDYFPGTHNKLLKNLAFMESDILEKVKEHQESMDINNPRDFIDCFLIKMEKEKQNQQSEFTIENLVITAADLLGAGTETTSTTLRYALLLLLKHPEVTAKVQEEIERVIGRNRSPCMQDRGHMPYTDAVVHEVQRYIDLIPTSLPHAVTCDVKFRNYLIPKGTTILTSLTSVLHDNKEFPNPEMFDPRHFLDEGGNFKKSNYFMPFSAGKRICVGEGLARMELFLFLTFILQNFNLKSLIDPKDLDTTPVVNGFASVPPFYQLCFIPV
Cytochrome P450 3A4, sequence (P08684 whole entry): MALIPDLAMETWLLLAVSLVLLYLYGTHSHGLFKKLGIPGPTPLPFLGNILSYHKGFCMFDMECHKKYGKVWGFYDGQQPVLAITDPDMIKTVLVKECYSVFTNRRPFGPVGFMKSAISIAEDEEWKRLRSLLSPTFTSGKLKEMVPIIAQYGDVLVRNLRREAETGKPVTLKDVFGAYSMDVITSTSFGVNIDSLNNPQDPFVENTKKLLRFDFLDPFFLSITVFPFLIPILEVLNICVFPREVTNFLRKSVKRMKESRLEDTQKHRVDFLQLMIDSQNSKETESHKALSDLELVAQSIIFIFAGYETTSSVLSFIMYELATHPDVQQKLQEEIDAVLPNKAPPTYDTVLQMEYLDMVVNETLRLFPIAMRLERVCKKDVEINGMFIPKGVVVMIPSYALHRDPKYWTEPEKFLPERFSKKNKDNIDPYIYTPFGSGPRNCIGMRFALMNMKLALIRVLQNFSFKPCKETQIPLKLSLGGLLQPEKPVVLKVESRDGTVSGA
Cytochrome P450 2C9, sequence (P11712 whole entry): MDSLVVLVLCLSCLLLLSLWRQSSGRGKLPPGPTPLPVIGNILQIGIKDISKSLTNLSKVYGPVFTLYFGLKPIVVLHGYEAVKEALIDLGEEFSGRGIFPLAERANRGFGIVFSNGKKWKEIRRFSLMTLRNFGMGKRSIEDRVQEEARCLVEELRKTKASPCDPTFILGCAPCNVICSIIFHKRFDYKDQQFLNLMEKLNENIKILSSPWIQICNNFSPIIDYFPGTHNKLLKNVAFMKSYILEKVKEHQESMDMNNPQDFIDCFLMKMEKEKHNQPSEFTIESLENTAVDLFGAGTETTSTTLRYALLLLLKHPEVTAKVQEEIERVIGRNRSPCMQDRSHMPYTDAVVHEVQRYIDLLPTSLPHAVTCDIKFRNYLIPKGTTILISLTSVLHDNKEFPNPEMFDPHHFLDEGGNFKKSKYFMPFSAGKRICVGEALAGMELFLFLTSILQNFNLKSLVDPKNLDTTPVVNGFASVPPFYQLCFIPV

| SMILES | IC50 (Adenosine receptor A2b [2]) [nM] | Ki (Adenosine receptor A1) [nM] | Ki (Adenosine receptor A2a) [nM] | other results |
| --- | --- | --- | --- | --- |
| CCN(C(C)=O)c1ccc(OC)c2nc(NC(=O)c3ccnn3C)sc12 | – | – | – | IC50 (Cytochrome P450 2C9): > 50000 nM; IC50 (Cytochrome P450 2C19): > 50000 nM; IC50 (Cytochrome P450 2D6): > 50000 nM; IC50 (Cytochrome P450 3A4): > 50000 nM; IC50 [1]: > 100000 nM; Activity (Salmonella typhimurium): Non-toxic |
| CCN(C(C)=O)c1ccc(OC)c2nc(NC(=O)[C@H]3CC[C@@H](NS(=O)(=O)c4cccc(C(F)(F)F)c4)CC3)sc12 | 16 | 46 | 110 | – |
| CCN(C(C)=O)c1ccc(OC)c2nc(NC(=O)[C@@H]3CCN(S(=O)(=O)c4cccc(C(F)(F)F)c4)C3)sc12 | 42 | 220 | 600 | – |
| CCN(C(C)=O)c1ccc(OC)c2nc(NC(=O)[C@@H]3CCN(C(=O)c4cccc(C(F)(F)F)c4)C3)sc12 | 14 | 100 | 2040 | Ki (Adenosine receptor A2b [3]): 18 nM |
| CCN(C(C)=O)c1ccc(OC)c2nc(NC(=O)[C@H]3CCN(C(=O)c4cccc(C(F)(F)F)c4)C3)sc12 | 41 | 120 | 710 | – |
| CCN(C(C)=O)c1ccc(OC)c2nc(NC(=O)[C@@H]3CC[C@H](NC(=O)c4cccc(C(F)(F)F)c4)C3)sc12 | 8 | 61 | 81 | – |
| CCN(C(C)=O)c1ccc(OC)c2nc(NC(=O)[C@@H]3CC[C@@H](NC(=O)c4cccc(C(F)(F)F)c4)C3)sc12 | 8 | 31 | 31 | – |
| CCN(C(C)=O)c1ccc(OC)c2nc(NC(=O)[C@@H]3CCN(Cc4cccc(C(F)(F)F)c4)C3)sc12 | 72 | – | – | – |
| CCN(C(C)=O)c1ccc(OC)c2nc(NC(=O)C3CCN(C(=O)c4cccc(C(F)(F)F)c4)CC3)sc12 | 17 | 2 | 230 | – |
| CCN(C(C)=O)c1ccc(OC)c2nc(NC(=O)C3CCN(S(=O)(=O)c4cccc(C(F)(F)F)c4)CC3)sc12 | 49 | 78 | 1040 | – |
| CCN(C(C)=O)c1ccc(OC)c2nc(NC(=O)C3CCN(Cc4cccc(C(F)(F)F)c4)CC3)sc12 | 44 | 10 | 1000 | – |
| CCN(C(C)=O)c1ccc(OC)c2nc(NC(=O)[C@H]3CC[C@H](NC(=O)c4cccc(C(F)(F)F)c4)CC3)sc12 | 28 | 7 | 470 | – |
| CCN(C(C)=O)c1ccc(OC)c2nc(NC(=O)[C@H]3CC[C@@H](NC(=O)c4cccc(C(F)(F)F)c4)CC3)sc12 | 26 | 20 | 52 | – |
| CCN(C(C)=O)c1ccc(OC)c2nc(NC(=O)N3CCC(O)(c4cccc(C(F)(F)F)c4)CC3)sc12 | 8 | 19 | 210 | Ki (Adenosine receptor A2b [3]): 5 nM |
| CCN(C(C)=O)c1ccc(OC)c2nc(NC(=O)N3CCC(c4cccc(C(F)(F)F)c4)CC3)sc12 | 18 | 5 | 240 | – |
| CCN(C(C)=O)c1ccc(OC)c2nc(NC(=O)N3CCC(S(=O)(=O)c4cccc(C(F)(F)F)c4)CC3)sc12 | 20 | 690 | 530 | – |
| CCN(C(C)=O)c1ccc(OC)c2nc(NC(=O)[C@@H]3CC[C@H](NCc4cccc(C(F)(F)F)c4)C3)sc12 (relative stereo) | 19 | 220 | 180 | – |
